Laboratory results published in ChEMBL document CHEMBL1132814, “N-1 substituted pyrimidin-4-ones: novel, orally active inhibitors of lipoprotein-associated phospholipase A2” (Bioorg Med Chem Lett, 2000).

The compounds below were run against T1, Platelet-activating factor acetylhydrolase (Homo sapiens) (UniProt Q13093) (assay: Inhibition of Lipoprotein associated phospholipase A2 in human plasma at 100 nM).
T1 sequence (whole entry): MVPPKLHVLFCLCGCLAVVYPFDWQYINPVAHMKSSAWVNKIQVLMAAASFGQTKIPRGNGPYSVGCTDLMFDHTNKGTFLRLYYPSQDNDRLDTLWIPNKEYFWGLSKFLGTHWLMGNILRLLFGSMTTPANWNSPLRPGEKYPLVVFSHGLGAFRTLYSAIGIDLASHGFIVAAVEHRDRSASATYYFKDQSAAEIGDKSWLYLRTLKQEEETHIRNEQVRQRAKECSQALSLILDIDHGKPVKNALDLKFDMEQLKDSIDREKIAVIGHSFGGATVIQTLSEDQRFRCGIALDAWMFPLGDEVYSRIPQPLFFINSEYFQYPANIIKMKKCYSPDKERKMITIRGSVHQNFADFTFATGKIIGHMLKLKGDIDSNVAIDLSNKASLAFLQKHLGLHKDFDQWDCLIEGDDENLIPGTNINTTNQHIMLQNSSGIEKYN
Type: cell-free
Procedure, shortened: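 Whole plasma (human, or WHHL rabbit) mixed with compound in DMSO at a single concentration and preincubated 10 min at 37 °C before enzyme assay. Reaction ran 60 s in human plasma and 15 s in rabbit plasma, then stopped with CHCl3/MeOH (2:1). Released [3H]acetate was read by scintillation counting of the aqueous layer after chloroform extraction.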

Compared with O=c1nc(SCc2ccc(F)cc2)n(Cc2ccco2)cc1Cc1cncnc1, O=c1nc(SCc2ccc(F)cc2)n(CCc2ccccc2)cc1Cc1cncnc1 is higher in inhibition: 26% for the first, 27% for the second.

In the case of Cn1cc(Cc2cncnc2)c(=O)nc1SCc1ccc(F)cc1, the inhibition is reported as 28%.

These compounds were tested against T2, Platelet-activating factor acetylhydrolase (Homo sapiens, UniProt Q13093) (assay: Inhibition of isolated human lipoprotein associated phospholipase A2).
T2 sequence (Q13093 whole entry): T1 sequence (whole entry)

O=C(CCCCCCCSc1nc(=O)c(Cc2cncnc2)cn1Cc1ccco1)c1ccc(Cl)cc1 and O=C(CCCCCCCSc1nc(=O)c(Cc2cncnc2)cn1Cc1cccs1)c1ccc(Cl)cc1 are within 1.5-fold of each other in IC50: 16 nM for the first, 11 nM for the second.

First: O=C(CCCCCCCSc1nc(=O)c(Cc2cncnc2)cn1CCc1ccccc1)c1ccc(Cl)cc1
Second: O=C(CCCCCCCSc1nc(=O)c(Cc2cncnc2)cn1CCCc1ccccc1)c1ccc(Cl)cc1
The IC50 of the first is 2.6-fold lower: 34 nM for the first, 90 nM for the second.

Going from O=c1nc(SCc2ccc(Cl)cc2)n(Cc2ccco2)cc1Cc1cncnc1 to O=c1nc(SCc2ccc(F)cc2)n(Cc2ccco2)cc1Cc1cncnc1, the IC50 falls from 1400 nM to 300 nM (4.7-fold). The second is the more potent here.

Compared with O=c1nc(SCc2ccc(F)c(F)c2)n(CCc2ccccc2)cc1Cc1cncnc1, O=c1nc(SCc2ccc(F)cc2)n(CCc2ccccc2)cc1Cc1cncnc1 is 1.8-fold higher in IC50: 110 nM for the first, 200 nM for the second. The first is the more potent here.

Going from CCCCCCCCCCCCCCCCCCNC(=O)CCCn1cc(Cc2cncnc2)c(=O)nc1SCc1ccc(F)cc1 to CCCCCCCCC=CCCCCCCCCNC(=O)CCCn1cc(Cc2cncnc2)c(=O)nc1SCc1ccc(F)cc1, the IC50 falls from 4 nM to 0.4 nM (10-fold).

First: CCCCCCCC(=O)NCCn1cc(Cc2cncnc2)c(=O)nc1SCc1ccc(F)cc1
Second: CCCCNC(=O)CCCCCn1cc(Cc2cncnc2)c(=O)nc1SCc1ccc(F)cc1
The IC50 of the first is 1.9-fold lower: 140 nM for the first, 260 nM for the second.

Going from CCCCCCCCCCNC(=O)CCCn1cc(Cc2cncnc2)c(=O)nc1SCc1ccc(F)cc1 to CCCCCCCCCCCn1cc(Cc2cncnc2)c(=O)nc1SCc1ccc(F)cc1, the IC50 rises from 0.1 nM to 19 nM (190-fold). The first is the more potent here.

Going from O=c1nc(SCc2ccccc2)n(Cc2ccccc2)cc1Cc1cncnc1 to O=c1nc(SCc2ccccc2)n(CCc2ccccc2)cc1Cc1cncnc1, the IC50 falls from 450 nM to 210 nM (2.1-fold). The second is the more potent here.

First: O=c1nc(SCc2ccc(F)cc2)n(CCCCCCCCCc2ccccc2)cc1Cc1cncnc1
Second: CCCCCCc1ccc(CCn2cc(Cc3cncnc3)c(=O)nc2SCc2ccc(F)cc2)cc1
The IC50 of the first is 2.1-fold higher: 25 nM for the first, 12 nM for the second.

First: O=c1nc(SCc2cccc(F)c2)n(Cc2ccco2)cc1Cc1cncnc1
Second: O=c1nc(SCc2cccc(Cl)c2)n(Cc2ccco2)cc1Cc1cncnc1
The IC50 of the first is 3.8-fold lower: 250 nM for the first, 960 nM for the second. The first is the more potent here.

O=C(CCCCCCCSc1nc(=O)c(Cc2cncnc2)cn1Cc1ccccc1)c1ccc(Cl)cc1 and CCn1cc(Cc2cncnc2)c(=O)nc1SCCCCCCCC(=O)c1ccc(Cl)cc1 are within 1.5-fold of each other in IC50: 36 nM for the first, 39 nM for the second.

Compared with Cn1cc(Cc2cncnc2)c(=O)nc1SCCCCCCCC(=O)c1ccc(Cl)cc1, COCCn1cc(Cc2cncnc2)c(=O)nc1SCCCCCCCC(=O)c1ccc(Cl)cc1 is 5.8-fold higher in IC50: 19 nM for the first, 110 nM for the second. The first is the more potent here.

Compared with O=C(Cn1cc(Cc2cncnc2)c(=O)nc1SCc1ccc(F)cc1)NCCCCCCc1ccc(F)cc1, CCCCCCCNC(=O)Cn1cc(Cc2cncnc2)c(=O)nc1SCc1ccc(F)cc1 is 9.5-fold higher in IC50: 2 nM for the first, 19 nM for the second. The first is the more potent here.

Compared with CCCCCCCCN(C)C(=O)Cn1cc(Cc2cncnc2)c(=O)nc1SCc1ccc(F)cc1, CCCCCCCN(C)C(=O)CCCn1cc(Cc2cncnc2)c(=O)nc1SCc1ccc(F)cc1 is 5-fold lower in IC50: 15 nM for the first, 3 nM for the second. The second is the more potent here.

Going from Cn1cc(Cc2cncnc2)c(=O)nc1SCc1ccccc1 to COCCn1cc(Cc2cncnc2)c(=O)nc1SCc1ccccc1, the IC50 rises from 660 nM to 1200 nM (1.8-fold).

Going from CCCCCCCNC(=O)NCCn1cc(Cc2cncnc2)c(=O)nc1SCc1ccc(F)cc1 to CCCCCCCCNC(=O)Cn1cc(Cc2cncnc2)c(=O)nc1SCc1ccc(F)cc1, the IC50 falls from 70 nM to 7 nM (10-fold).

O=c1nc(SCc2ccccc2)n(CCCc2ccccc2)cc1Cc1cncnc1 and O=c1nc(SCc2ccccc2)n(CCc2cccs2)cc1Cc1cncnc1 are within 1.5-fold of each other in IC50: 300 nM for the first, 350 nM for the second.

Cn1cc(Cc2cncnc2)c(=O)nc1SCc1ccc(F)cc1 and O=c1nc(SCc2ccc(F)cc2)n(CCc2cccs2)cc1Cc1cncnc1 are within 1.5-fold of each other in IC50: 285 nM for the first, 250 nM for the second.

Compared with O=c1nc(SCc2ccccc2)n(Cc2cccs2)cc1Cc1cncnc1, O=c1nc(SCc2ccccc2F)n(Cc2ccco2)cc1Cc1cncnc1 is 2.1-fold higher in IC50: 210 nM for the first, 450 nM for the second.

Going from CCCCCCCCC=CCCCCCCCCNC(=O)Cn1cc(Cc2cncnc2)c(=O)nc1SCc1ccc(F)cc1 to CCCCCCCC/C=C/CCCCCCCCNC(=O)Cn1cc(Cc2cncnc2)c(=O)nc1SCc1ccc(F)cc1, the IC50 rises from 1 nM to 2 nM (2-fold).

Going from CCCCCCCC/C=C/CCCCCCCCNC(=O)CCCn1cc(Cc2cncnc2)c(=O)nc1SCc1ccc(F)cc1 to O=c1nc(SCc2ccc(F)c(F)c2)n(Cc2ccco2)cc1Cc1cncnc1, the IC50 rises from 0.7 nM to 235 nM (340-fold).
